Results reported in ChEMBL document CHEMBL1144529, “A library of novel hydroxamic acids targeting the metallo-protease family: design, parallel synthesis and screening” (Bioorg Med Chem, 2007).

Target: T1, Aminopeptidase N (Sus scrofa, UniProt P15145)
T1 sequence (P15145 whole entry): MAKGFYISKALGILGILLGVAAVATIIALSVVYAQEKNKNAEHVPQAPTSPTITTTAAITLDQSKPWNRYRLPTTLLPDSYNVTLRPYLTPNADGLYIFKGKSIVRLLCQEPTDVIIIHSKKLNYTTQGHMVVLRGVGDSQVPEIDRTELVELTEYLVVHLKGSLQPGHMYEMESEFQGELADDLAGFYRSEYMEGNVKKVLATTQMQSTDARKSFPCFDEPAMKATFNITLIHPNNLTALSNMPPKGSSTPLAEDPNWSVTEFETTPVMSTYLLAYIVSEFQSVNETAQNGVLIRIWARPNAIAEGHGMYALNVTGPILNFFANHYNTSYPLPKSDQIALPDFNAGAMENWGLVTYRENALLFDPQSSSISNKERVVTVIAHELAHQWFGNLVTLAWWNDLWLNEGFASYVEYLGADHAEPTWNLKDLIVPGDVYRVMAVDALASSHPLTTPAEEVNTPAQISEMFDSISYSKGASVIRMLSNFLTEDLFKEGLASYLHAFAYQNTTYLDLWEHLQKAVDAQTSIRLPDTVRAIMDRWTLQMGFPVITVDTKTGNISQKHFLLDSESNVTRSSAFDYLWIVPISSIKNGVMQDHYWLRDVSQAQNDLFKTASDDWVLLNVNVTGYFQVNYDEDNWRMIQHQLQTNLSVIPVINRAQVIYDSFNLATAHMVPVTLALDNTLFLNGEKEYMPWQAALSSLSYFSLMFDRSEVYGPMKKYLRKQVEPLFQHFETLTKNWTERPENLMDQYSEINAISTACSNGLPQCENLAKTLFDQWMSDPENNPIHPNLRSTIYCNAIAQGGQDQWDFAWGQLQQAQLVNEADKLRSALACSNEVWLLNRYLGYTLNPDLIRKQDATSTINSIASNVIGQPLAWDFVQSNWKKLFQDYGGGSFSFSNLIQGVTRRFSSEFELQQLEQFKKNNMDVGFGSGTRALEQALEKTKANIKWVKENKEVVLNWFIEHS
Experiment: Inhibition of microsomal […] aminopeptidase in pig kidney
Outline: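 Porcine kidney microsomal APN, ammonium sulfate suspension diluted 600-fold in Tris-HCl (25 mM, pH 7.4). Activity compared with enzyme run without inhibitor.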

Row | SMILES | IC50 [nM]
1 | CC(C)CC(C(=O)NO)C(=O)NC1CCc2ccccc2C1 (centres undefined) | 3040
2 | CC(C)CC(C(=O)NO)C(=O)NCCCCc1ccccc1 (centres undefined) | 82
3 | CC(C)CC(C(=O)NO)C(=O)NCc1ccc(F)cc1 (centres undefined) | 3000
4 | O=C(NO)C(Cc1cccc(Oc2ccccc2)c1)C(=O)NCCCCc1ccccc1 (centres undefined) | > 10000
5 | CC(C)CC(C(=O)NO)C(=O)NCc1ccccc1 (centres undefined) | 590
6 | CC(C)CC(C(=O)NO)C(=O)NCCc1ccccc1 (centres undefined) | 984
7 | O=C(NO)C(Cc1ccccc1)C(=O)NCc1ccccc1 (centres undefined) | > 10000
8 | CC(C)CC(C(=O)NO)C(=O)NCc1cccc(Oc2ccccc2)c1 (centres undefined) | 443
9 | O=C(NO)C(Cc1cccc(Oc2ccccc2)c1)C(=O)NCc1ccccc1 (centres undefined) | > 10000
10 | O=C(NO)C(Cc1ccccc1)C(=O)NCCCCc1ccccc1 (centres undefined) | > 10000

Continued by falling IC50, values first:

Row | IC50 [nM] | SMILES
11 | 2520 | CC(C)CC(C(=O)NO)C(=O)NCc1ccc(Cl)cc1 (centres undefined)
12 | 718 | Cn1c(CC(C(=O)NO)C(=O)NCc2ccccc2)nc2ccccc21 (centres undefined)
13 | 528 | CC(C)CC(C(=O)NO)C(=O)NCCCc1ccccc1 (centres undefined)
14 | 452 | CC(C)CC(C(=O)NO)C(=O)N1CCC(Cc2ccccc2)CC1 (centres undefined)
